Molecules are shown by their SMILES. Activity calls are given as the source filed them. No cut-off for these calls is given here.

The text below walks through data of ChEMBL document CHEMBL2385004, “Development of flavonoid-based inverse agonists of the key signaling receptor US28 of human cytomegalovirus” (J Med Chem, 2013).

The test system of one experiment is CHO. The experiment is described as follows: Cytotoxicity against CHO cells after 48 hrs by MTS assay. In kind it is cell-based. The following applies: Cricetulus griseus. The essentials:
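CHO cells plated at 10000 cells/mL and incubated overnight. Drug from DMSO stock added, final DMSO <1%. Incubated 48 h at 37 °C, 5% CO2, then MTS reagent for 4 h more. Absorbance read at 490 nm. Run in triplicate; IC50 taken from a plot of relative A490 vs drug concentration.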

Experiment [1] is described as follows: Activation of MAPK signaling pathway in mock-transfected HEK293T cells at 10 uM after 20 to 24 hrs by luciferase-based Elk1 reporter gene assay relative to control. The following applies: Homo sapiens, HEK-293T. In kind it is cell-based. The essentials:
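HEK293T cells transiently transfected with 0.1 μg Elk1, 5 μg Luc and empty pcDNA3 (PathDetect trans Elk1 system). After 5 h, washed, seeded at 20,000 cells/well in DMEM, 1% FBS, 2 mM L-glutamine, 1% pen-strep, 1% DMSO. Compound at 10 μM; 37 °C, 5% CO2, 20−24 h. Bright-Glo luminescence; % effect = 100% × (treated/1% DMSO control luminescence) − 100%.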

Experiment [2] in a line: Inverse agonist activity at human cytomegalovirus US28 receptor transfected in HEK293T cells assessed as activation of MAPK signaling pathway at 10 uM after 20 to 24 hrs by luciferase-based Elk1 reporter gene assay relative to control. It counts as cell-based. The following applies: Human betaherpesvirus 5, HEK-293T. The procedure, abridged:
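HEK293T transiently transfected with 0.1 μg Elk1, 5 μg Luc and 5 μg US28 vector (PathDetect trans Elk1), reading US28-driven MAPK/Elk1 signaling. After 5 h, seeded 20,000 cells/well in DMEM, 1% FBS, 2 mM L-glutamine, 1% pen-strep, 1% DMSO with compound; 37 °C, 5% CO2, 20−24 h. Bright-Glo luciferase luminescence vs no-compound control. Triplicates, 3−5 experiments; curves normalized, pooled, fitted by nonlinear regression.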

Experiment [3] can be described thus: Inverse agonist activity at human cytomegalovirus US28 receptor transfected in HEK293T cells assessed as activation of MAPK signaling pathway after 20 to 24 hrs by luciferase-based Elk1 reporter gene assay. It counts as cell-based, Human betaherpesvirus 5, HEK-293T. The essentials:
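HEK293T cells transiently co-transfected with Elk1 (0.1 μg), Luc (5 μg) and US28 vector (5 μg); 5 h later washed, seeded at 20,000 cells/well in DMEM, 1% FBS, 2 mM L-glutamine, 1% penicillin-streptomycin, 1% DMSO with compound; 37 °C, 5% CO2, 20–24 h; BrightGlo luminescence. 3–5 experiments in triplicate, pooled normalized sigmoid fits give EC50 and efficacy.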

Where [4] appears, read: Human betaherpesvirus 5, HEK-293T, read-out: EC50.
Where [5] appears, read: Human betaherpesvirus 5, HEK-293T, read-out: pEC50 (converted).

`COc1ccc(Br)cc1-c1oc2cccc(OC)c2c(=O)c1O` came in with an IC50 with CHO of 17.3 µM. In experiment [1], the Activity is -1%. In addition, the outcome in experiment [2] was inactive.
The molecule `COc1ccc(Br)cc1-c1oc2ccccc2c(=O)c1O` displayed an IC50 with CHO of 88.5 µM. In experiment [1], the Activity was -11%. Besides, the result in experiment [2] was inactive.
The molecule `CCOc1ccc(Cl)cc1-c1oc2ccccc2c(=O)c1O` came in with an IC50 in the experiment with CHO of over 100 µM. Besides, the Activity in experiment [1] is -17%. The Efficacy in experiment [2] was -41%. Further, the EC50 in experiment [3] (setting [4]) is 0.31 µM; in experiment [3] (setting [5]), 0.309 µM.
In the experiment on CHO, `COc1ccc(I)cc1/C=C/C(=O)c1ccccc1O` yielded an IC50 of 6.7 µM. For the same molecule, in experiment [1], the Activity turned out to be 100%. Further, in experiment [2], the Efficacy was -94%. Also, the EC50 in experiment [3] (setting [4]) and in experiment [3] (setting [5]) was 5.5 µM in each case.
Consider `CCOc1ccc(Br)cc1-c1oc2ccccc2c(=O)c1O`, for which, in the experiment on CHO, the IC50 is 13.5 µM. Besides, the Activity in experiment [1] was -31%. The Efficacy in experiment [2] is -41%. For the same molecule, the figures for the EC50 in experiment [3] (setting [4]) and in experiment [3] (setting [5]) were 0.8 µM and 0.832 µM, respectively.
As to `COc1ccc(Cl)cc1C1CC(=O)c2ccccc2O1` (stereo unspecified), the Activity in experiment [1] is -14%. Further, the result in experiment [2] was inactive.
As for `COc1ccc(Br)cc1-c1cc(=O)c2ccccc2o1`, the concentration for half-maximal inhibition (IC50) in the experiment on CHO is over 100 µM. Besides, in experiment [1], the Activity was -17%. Besides, the Efficacy in experiment [2] was -55%. Besides, the EC50 in experiment [3] (setting [4]) was 8.1 µM; in experiment [3] (setting [5]), 8.13 µM.
With `CCOc1ccc(Cl)cc1/C=C/C(=O)c1ccccc1O`, the IC50 in the experiment with CHO was determined as 6.8 µM. Moreover, the Activity in experiment [1] came out at 33%. In addition, the Efficacy in experiment [2] is -76%. Moreover, the EC50 in experiment [3] (setting [4]) was 6.4 µM; in experiment [3] (setting [5]) it was 6.46 µM.
Taken in the same sequence, the figures for `COc1ccc(Br)cc1/C=C/C(=O)c1ccc2ccccc2c1O` were 15.6 µM, 35%, -92%, 2.9 µM and 2.88 µM.
With `COc1cc(Br)cc(-c2oc3ccccc3c(=O)c2O)c1OC`, the IC50 in the experiment with CHO is over 100 µM. In experiment [1], the Activity is -28%. The outcome in experiment [2] was inactive.
`COc1cc(Br)cc(/C=C/C(=O)c2ccccc2O)c1OC` showed an IC50 with CHO of 7.2 µM. The Activity in experiment [1] was -42%. The Efficacy in experiment [2] was -52%. Also, the EC50 is 6.7 µM in experiment [3] (setting [4]) and 6.61 µM in experiment [3] (setting [5]).
Taken in the same sequence, the figures for `CCOc1ccc(Br)cc1/C=C/C(=O)c1ccccc1O` were 7.2 µM, -3%, -88%, 5 µM and 5.01 µM.
`COc1ccc(Br)cc1C1CC(=O)c2ccccc2O1` (stereo unspecified) showed a half-inhibitory concentration (IC50) in the experiment on CHO of 67.9 µM. For the same molecule, the Activity in experiment [1] is -5%. Moreover, the result in experiment [2] was inactive.
The corresponding values for `COc1ccc(I)cc1-c1oc2ccccc2c(=O)c1O` are 17.9 µM, -23% and “inactive”.
For `COc1ccc(Br)cc1-c1cc(=O)c2c(OCc3ccccc3)cccc2o1`, in the experiment on CHO, the midpoint of inhibition, the IC50, lay at 96.6 µM. Further, the Activity in experiment [1] is -3%. The Efficacy in experiment [2] was -89%. Further, the EC50 in experiment [3] (setting [4]) was 3.5 µM; in experiment [3] (setting [5]), 3.47 µM.
Taken in the same sequence, the figures for `COc1cc(OC)c(/C=C/C(=O)c2ccccc2O)cc1Br` were 16.9 µM, 5%, -55%, 4.9 µM and 4.9 µM.
The corresponding values for `COc1ccccc1/C=C/C(=O)c1ccccc1O` are 25.5 µM, 8%, 67%, 1.4 µM and 1.45 µM.
Turning to `COc1ccc(Br)cc1/C=C/C(=O)c1c(O)cccc1OCc1ccccc1`, half-maximal inhibition with CHO (IC50) required 8.1 µM. In addition, the EC50 entry in experiment [3] (hek-293t) was “ND(toxic)”.
`COc1ccccc1-c1cc(=O)c2ccccc2o1` returned an IC50 in the experiment on CHO of 64.8 µM. In experiment [1], the Activity amounted to 3%. Further, the outcome in experiment [2] was inactive.
As to `COc1ccc(C)cc1-c1oc2ccccc2c(=O)c1O`, 54.6 µM corresponded to half-maximal inhibition with CHO (IC50). The Activity in experiment [1] worked out at 0%. Further, the Efficacy in experiment [2] is -38%. For the same molecule, the EC50 in experiment [3] (setting [4]) and in experiment [3] (setting [5]) was 1.78 µM throughout.
Consider `COc1ccc(Cl)cc1-c1oc2ccccc2c(=O)c1O`, for which the IC50 in the experiment on CHO worked out at 25 µM. In experiment [1], the Activity was 2%. Moreover, in experiment [2], the Efficacy is -42%. Also, the EC50 in experiment [3] (setting [4]) and in experiment [3] (setting [5]) was 1.32 µM throughout.
Consider `COc1ccc(Br)cc1/C=C/C(=O)c1ccccc1O`, for which 8.7 µM corresponded to half-maximal inhibition in the experiment with CHO (IC50). Moreover, the Activity in experiment [1] is -29%. The Efficacy in experiment [2] is -44%. Also, the EC50 in experiment [3] (setting [4]) is 7.8 µM; in experiment [3] (setting [5]) it was 7.76 µM.
`COc1cc(OC)c(-c2oc3ccccc3c(=O)c2O)cc1Br` gave an IC50 in the experiment with CHO of 18.3 µM. In addition, the Activity in experiment [1] is -17%. In experiment [2], the result was inactive.
In the experiment on CHO, `COc1ccc(C)cc1/C=C/C(=O)c1ccccc1O` had a half-inhibitory concentration (IC50) of 14.2 µM. Moreover, the Activity in experiment [1] was -4%. Besides, the Efficacy in experiment [2] came out at 52%. For the same molecule, the EC50 in experiment [3] (setting [4]) amounted to 10 µM.
With `COc1ccccc1-c1oc2ccccc2c(=O)c1O`, in the experiment with CHO, the IC50 was over 100 µM. The Activity in experiment [1] was -1%. Further, the Efficacy in experiment [2] is -19%. Besides, the EC50 in experiment [3] (setting [4]) is 4.6 µM; in experiment [3] (setting [5]), 4.57 µM.
In the experiment with CHO, `COc1ccc(Br)cc1-c1cc(=O)c2c(O)cccc2o1` yielded an IC50 of 75.2 µM. Further, the Activity in experiment [1] was -16%. Further, the outcome in experiment [2] was inactive.
As to `COc1ccc(Br)cc1/C=C/C(=O)c1c(O)cccc1OC`, half-maximal inhibition in the experiment with CHO (IC50) required 6.1 µM. For the same molecule, in experiment [1], the Activity amounted to 290%. In experiment [2], the Efficacy is -95%. The EC50 in experiment [3] (setting [4]) is 6 µM; in experiment [3] (setting [5]), 6.03 µM.
The molecule `COc1ccc(Cl)cc1/C=C/C(=O)c1ccccc1O` displayed an IC50 in the experiment on CHO of 8.4 µM. Moreover, the Activity in experiment [1] was -30%. In addition, in experiment [2], the Efficacy was -58%. In addition, the EC50 in experiment [3] (setting [4]) is 7.8 µM; in experiment [3] (setting [5]) it was 7.76 µM.
As to `COc1ccccc1/C=C/C(=O)c1c(O)cccc1OCc1ccccc1`, the EC50 entry in experiment [3] (hek-293t) is on record as “ND(toxic)”.
In the experiment with CHO, `COc1ccccc1-c1cc(=O)c2c(OCc3ccccc3)cccc2o1` had an IC50 of 17.5 µM. Further, the Activity in experiment [1] was -40%. Moreover, in experiment [2], the Efficacy was -49%. Besides, the results for the EC50 in experiment [3] (setting [4]) and in experiment [3] (setting [5]) were 7.3 µM and 7.24 µM, respectively.
`COc1ccccc1-c1cc(=O)c2c(O)cccc2o1`: the IC50 in the experiment on CHO was over 100 µM. Moreover, in experiment [1], the Activity turned out to be 2%. Further, the outcome in experiment [2] was inactive.
